The values below come from ChEMBL document CHEMBL1687928, “Discovery, optimization, and pharmacological characterization of novel heteroaroylphenylureas antagonists of C-C chemokine ligand 2 function” (J Med Chem, 2011).

The species named for data set [1] is Mus musculus. Put plainly: Antiinflammatory activity in Freund's adjuvant-induced C57BL/6 mouse assessed as decrease in inflammatory cell infiltrates in brain. In kind it is functional, organism-based. In outline:
(§1)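 C57BL/6 mice were immunized s.c. with a MOG33-55 peptide emulsion and given pertussis vaccine (350 ng i.v.) right away and again 48 h later. From day 0, compound in 3% aqueous Tween 80 (4 mg/mL) or water was dosed orally b.i.d. Tissue cellular infiltrate was scored 0–5, from few small perivascular/meningeal infiltrates up to very large extensive infiltrate.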

The subject of data set [2] is Mus musculus. Put plainly: Toxicity in ICR mouse assessed as vacuolar degeneration in kidney at 300 mg/kg, po QD for 14 days. In kind it is organism-based. To be noted: in vivo, 336 h. Set-up: dose 300 mg/kg, route oral.
Data set [3] has as its target CYP2D6 (Homo sapiens, UniProt P10635). Kind of data set: Inhibition of CYP2D6 at 100 uM. In kind it is ADME.
For data set [4], the target named is CYP3A4 (Homo sapiens, UniProt P08684). Put plainly: Inhibition of CYP3A4 at 100 uM. Type of data set: ADME.
Sequence of CYP3A4 (P08684 whole entry): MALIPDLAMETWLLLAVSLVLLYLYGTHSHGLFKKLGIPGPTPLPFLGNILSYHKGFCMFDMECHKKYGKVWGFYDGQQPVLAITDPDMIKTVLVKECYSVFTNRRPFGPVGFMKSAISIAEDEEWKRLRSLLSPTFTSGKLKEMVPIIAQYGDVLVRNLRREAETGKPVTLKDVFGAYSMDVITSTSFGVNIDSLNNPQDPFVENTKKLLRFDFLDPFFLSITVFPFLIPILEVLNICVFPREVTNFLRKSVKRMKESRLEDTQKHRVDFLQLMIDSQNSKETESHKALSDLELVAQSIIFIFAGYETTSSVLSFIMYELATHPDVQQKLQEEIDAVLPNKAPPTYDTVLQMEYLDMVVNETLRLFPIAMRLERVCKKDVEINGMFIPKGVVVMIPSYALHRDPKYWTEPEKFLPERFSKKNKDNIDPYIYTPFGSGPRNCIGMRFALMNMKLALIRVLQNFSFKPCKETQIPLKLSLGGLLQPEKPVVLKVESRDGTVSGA
Data set [5] has as its system Mus musculus. Put plainly: Toxicity in ICR mouse at 30 mg/kg, po QD for 14 days. In kind it is organism-based. Set-up: dose 30 mg/kg, route oral. Particulars: in vivo, 336 h. In outline:
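Repeated-dose study in 6-week-old male ICR mice. Vehicle or 30, 100 or 300 mg/kg was given orally once daily for 14 days. Survival, behavior, body weight and liver enzymes (AST, ALT) were monitored.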

A short description of data set [6]: Half life in rat at 5 mg/kg, po. Also noted: dose 5 mg/kg, route oral. Type of data set: ADME, organism-based. Particulars: in vivo.
Data set [7] deals with Mus musculus. Put plainly: Toxicity in ICR mouse assessed as increase in feeding behavior at 1000 mg/kg, po administered as single dose. Type of data set: organism-based. Particulars: in vivo. Also noted: dose 1000 mg/kg, route oral.
Data set [8] is filed under the species Mus musculus. Put plainly: Antiinflammatory activity in Freund's adjuvant-induced C57BL/6 mouse assessed as decrease in inflammatory cell infiltrates in spinal cord. In kind it is functional, organism-based. In outline:
as §1

The species entered for data set [9] is Mus musculus. Kind of data set: Antiinflammatory activity in Freund's adjuvant-induced C57BL/6 mouse assessed as decrease in inflammatory cell infiltrates in cerebellum. Type of data set: functional, organism-based. The method in brief: as §1
In data set [10] the target is T1, CYP1A2 (Homo sapiens, UniProt P05177).
T1 sequence (P05177 whole entry): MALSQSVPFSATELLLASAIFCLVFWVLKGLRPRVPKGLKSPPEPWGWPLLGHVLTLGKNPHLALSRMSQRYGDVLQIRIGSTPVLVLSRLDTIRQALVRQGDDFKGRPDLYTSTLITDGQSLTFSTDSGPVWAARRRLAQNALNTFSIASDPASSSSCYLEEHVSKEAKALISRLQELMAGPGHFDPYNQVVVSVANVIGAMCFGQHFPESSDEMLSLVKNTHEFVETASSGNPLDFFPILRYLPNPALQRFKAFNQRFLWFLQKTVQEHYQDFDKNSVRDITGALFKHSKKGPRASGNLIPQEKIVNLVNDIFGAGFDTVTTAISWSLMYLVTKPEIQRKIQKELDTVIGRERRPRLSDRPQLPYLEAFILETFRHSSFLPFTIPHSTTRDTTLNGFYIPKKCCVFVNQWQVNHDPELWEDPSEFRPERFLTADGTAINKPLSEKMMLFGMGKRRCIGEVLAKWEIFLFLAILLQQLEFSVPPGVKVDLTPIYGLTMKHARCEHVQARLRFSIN
Put plainly: Inhibition of CYP1A2 at 1 uM. In kind it is ADME.

Data set [11] in a line: Tmax in rat at 100 mg/kg, po. Type of data set: ADME, organism-based. Also noted: dose 100 mg/kg, route oral. To be noted: in vivo. In outline:
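Rats, not fasted, received a single intravenous or oral dose.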

The nature of data set [12]: Aqueous solubility of the compound at pH 1.2. In kind it is physicochemical.
The nature of data set [13]: Cmax in rat at 30 mg/kg, po. Set-up: dose 30 mg/kg, route oral. Particulars: in vivo. Type of data set: ADME, organism-based.
Data set [14] deals with Rattus norvegicus. Kind of data set: Drug uptake in collagen-induced Lewis rat tarasal joints at 2 to 30 mg/kg, po measured 5 hrs after last dosing. Type of data set: functional, organism-based. The method in brief: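 In the rat collagen-induced arthritis study (oral b.i.d. dosing for 28 days), compound concentration was measured in plasma, tarsal homogenates and thigh-bone marrow. Samples were taken 5 h after the last dose on day 28.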

Data set [15] deals with Rattus norvegicus. Put plainly: Antiinflammatory activity in complete Freund's adjuvant-induced Lewis rat arthritis model assessed as inhibition of paw edema at 30 mg/kg, po BID. In kind it is functional, organism-based. Also noted: dose 30 mg/kg. The method in brief: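 Female Lewis SPF rats, 6 weeks old (n = 8/group), received an intradermal right hind footpad injection of 100 μL PBS-emulsified Freund's complete adjuvant (10 mg/mL M. butyricum). From day 10, compound in 5% gum arabic or vehicle was gavaged b.i.d. for a further 18 days; methotrexate 3×/week was the positive control. Left hind-limb volume was read by plethysmometer on days 0, 8, 15, 21 and 28, as % increase over day 0.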

One may read the inhibition as the drop in the measured response relative to a control, in per cent. As a reminder, the half-life is the time needed for the level to fall by half in the phase considered. Read a low half-life as rapid decline. Usually Tmax stands for the time from dosing to the highest level. What is called solubility is the concentration that dissolves in the medium under given conditions. Read a high solubility as a readily soluble substance. By Cmax is commonly meant the peak of the concentration-time curve.

Calls of active or inactive are those of the source.

Sequence of CYP2D6 (P10635 whole entry): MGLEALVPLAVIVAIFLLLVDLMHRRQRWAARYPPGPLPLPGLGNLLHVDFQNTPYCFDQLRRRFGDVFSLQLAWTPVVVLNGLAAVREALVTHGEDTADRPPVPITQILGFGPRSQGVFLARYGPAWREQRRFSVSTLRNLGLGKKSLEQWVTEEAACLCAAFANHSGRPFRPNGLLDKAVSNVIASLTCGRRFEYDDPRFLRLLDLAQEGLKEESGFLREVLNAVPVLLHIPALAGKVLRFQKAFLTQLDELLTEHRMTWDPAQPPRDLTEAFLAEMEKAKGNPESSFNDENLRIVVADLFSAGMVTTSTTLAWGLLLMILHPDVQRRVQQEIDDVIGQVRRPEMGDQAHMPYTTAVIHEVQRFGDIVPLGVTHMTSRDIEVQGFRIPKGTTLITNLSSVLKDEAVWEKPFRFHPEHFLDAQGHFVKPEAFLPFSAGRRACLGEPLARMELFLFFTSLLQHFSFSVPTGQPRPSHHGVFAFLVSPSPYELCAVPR

On to `Cc1nn(C)c2nc(N(C)CCN(C)C)c(C(=O)NC(=O)Nc3cccc(OC(C)C)c3)cc12.Cl`, for which the outcome in data set [1], in data set [8], in data set [9] and in [15] was Active. Also, the Activity result in [2] was “Toxic”; in data set [5], “Non-toxic”; in [7], “Toxic”. Besides, the inhibition at 100 µM in data set [3] is 73%; in data set [4] it was 49%. In addition, the half-life in data set [6] is > 24 h. In addition, the inhibition at 1 µM in data set [10] is -12%. Further, in [11], the Tmax came out at 3 h. In data set [12], the solubility is 31.3 µg/mL. This compound registered a Cmax in data set [13] of 383 ng/mL. The Drug uptake result in data set [14] was “Active”.
